Structures are written as SMILES.

The first assay addresses T1, N-acylethanolamine-hydrolyzing acid amidase (Rattus norvegicus, UniProt Q5KTC7).
T1 sequence (Q5KTC7 whole entry): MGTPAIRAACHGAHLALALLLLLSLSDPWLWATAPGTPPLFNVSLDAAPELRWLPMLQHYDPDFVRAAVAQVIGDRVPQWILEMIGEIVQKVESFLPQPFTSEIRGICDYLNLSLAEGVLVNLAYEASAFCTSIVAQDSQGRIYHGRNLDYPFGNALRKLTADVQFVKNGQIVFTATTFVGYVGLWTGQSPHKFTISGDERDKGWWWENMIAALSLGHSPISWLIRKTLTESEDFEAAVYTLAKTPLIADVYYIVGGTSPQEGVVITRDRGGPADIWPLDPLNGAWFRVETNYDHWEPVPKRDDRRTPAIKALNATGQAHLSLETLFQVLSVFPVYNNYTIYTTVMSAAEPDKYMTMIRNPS
In words: Inhibition of NAAA in Sprague-Dawley rat lung assessed as inhibition of hydrolysis of 10-cis-heptadecenoylethanolamide by UPLC/MS method. The conditions noted are these: read-out: IC50. In outline: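 Native NAAA enzyme prepared from rat lungs, not a recombinant construct. The substrate, 10-cis-heptadecenoylethanolamide, is an unnatural fatty acid ethanolamide. Inhibition of its hydrolysis was measured, and the median inhibitory concentration (IC50) was reported.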
With `C[C@@H]1OC(=O)[C@@H]1NC(=O)OCc1ccccc1`, the IC50 was determined as 2090 nM.
On the same count and under the same terms, the figure for `C[C@@H]1OC(=O)[C@@H]1NC(=O)OC(C)(C)C` is 6350 nM.
The same measure, in the same setting: to `CCCCCOC(=O)N[C@H]1C(=O)O[C@H]1C` belongs 760 nM; to `C[C@@H]1OC(=O)[C@@H]1NC(=O)OCCCCCc1ccc(F)cc1`, 240 nM.
Regarding `C[C@@H]1OC(=O)[C@@H]1NC(=O)OCCCCCl`, the IC50 turned out to be 288 nM.
Still for that read-out and setting: the figure for `CCCCC1(OC(=O)N[C@H]2C(=O)O[C@H]2C)COC1` is 3760 nM; for `C[C@@H]1OC(=O)[C@@H]1NC(=O)OC1(CCCCc2ccccc2)COC1` it is 520 nM; for `C[C@@H]1OC(=O)[C@@H]1NC(=O)OCCCCCCCc1ccccc1` it is 39 nM.
The same measure, in the same setting: the figure for `C[C@@H]1OC(=O)[C@@H]1NC(=O)OCC#Cc1ccccc1` is 20 nM; for `C[C@@H]1OC(=O)[C@@H]1NC(=O)OCc1ccc(-c2ccsc2)cc1` it is 22 nM.
Same read-out and setting: to `C[C@@H]1OC(=O)[C@@H]1NC(=O)OCc1ccc(C2CCCCC2)cc1` belongs 7 nM.
With `C[C@@H]1OC(=O)[C@@H]1NC(=O)OCc1ccc(-c2ccc(F)cc2)cc1`, the IC50 turned out to be 11 nM.
`Cc1ccc(-c2ccc(COC(=O)N[C@H]3C(=O)O[C@H]3C)cc2)cc1`: the IC50 is 29 nM.
In the case of `C[C@@H]1OC(=O)[C@@H]1NC(=O)OCc1ccc(-c2ccc(C(F)(F)F)cc2)cc1`, the IC50 is 36 nM.
Still for that read-out and setting: to `C[C@@H]1OC(=O)[C@@H]1NC(=O)OCc1ccc(OC2CCCCC2)cc1` belongs 23 nM; to `C[C@@H]1OC(=O)[C@@H]1NC(=O)OCc1ccc2c(c1)OCO2`, 176 nM; to `CCCCc1ccc(COC(=O)N[C@H]2C(=O)O[C@H]2C)cc1`, 15 nM.
Same read-out and setting: to `C[C@@H]1OC(=O)[C@@H]1NC(=O)OCc1ccc(C(C)(C)C)cc1` belongs 22 nM.
Same read-out and setting: to `C[C@@H]1OC(=O)[C@@H]1NC(=O)OCc1ccc(-c2sccc2Br)cc1` belongs 28 nM.
Consider `Cc1ccc2sc(COC(=O)N[C@H]3C(=O)O[C@H]3C)cc2c1`, for which the IC50 came out at 13 nM.
Regarding `CCCCCCCC#CCOC(=O)N[C@H]1C(=O)O[C@H]1C`, the IC50 was determined as 77 nM.

The assay is the same for the next values; noted with them: read-out: pIC50 (converted).
Take `C[C@@H]1OC(=O)[C@@H]1NC(=O)OCCCCCc1ccccc1`: the IC50 was 52.5 nM.
On to `C[C@@H]1OC(=O)[C@@H]1NC(=O)OC(C)(C)CCCCc1ccccc1`, for which the IC50 is 316 nM.
Same read-out and setting: the figure for `C[C@@H]1OC(=O)[C@@H]1NC(=O)OCc1ccc(-c2ccccc2)cc1` is 7.24 nM; for `C[C@@H]1OC(=O)[C@@H]1NC(=O)OCCCc1ccccc1` it is 85.1 nM; for `CCCCCCCOC(=O)N[C@H]1C(=O)O[C@H]1C` it is 44.7 nM.
The same measure, in the same setting: the figure for `C[C@@H]1OC(=O)[C@@H]1NC(=O)OCCCOCc1ccccc1` is 51.3 nM; for `C[C@@H]1OC(=O)[C@@H]1NC(=O)OCCOCCc1ccccc1` it is 148 nM; for `C[C@@H]1OC(=O)[C@@H]1NC(=O)OCc1ccc(-c2ccsc2)cc1` it is 20.9 nM.

The record behind these values is ChEMBL document CHEMBL3351654, “Synthesis, biological evaluation, and 3D QSAR study of 2-methyl-4-oxo-3-oxetanylcarbamic acid esters as N-acylethanolamine acid amidase (NAAA) inhibitors” (J Med Chem, 2014).
